{
  "source": "ChEMBL document CHEMBL1121489",
  "about": "“6-(Substituted-amino)-4H-s-triazolo[4,3-a][1,4]benzodiazepines and 4-(substituted-amino)-6H-s-triazolo[4,3-a][1,4]benzodiazepines with potential antianxiety activity” (1980)",
  "type_in_all_cases": "functional",
  "key": {"Mus musculus [1]": {"species": "Mus musculus", "experiment": "Effect on prolongation of hypoxic survival time (HS) in Carworth farms male albino mice", "in_short": "(§1)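 Male albino CF-1 mice (18–22 g). Compounds were dissolved or suspended in 0.25% aqueous methylcellulose and given ip to groups of four or six mice per dose, at multiple dose levels spaced 0.3 log apart. ED50 values were calculated by the Spearman–Karber method.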"}, "Mus musculus [2]": {"species": "Mus musculus", "experiment": "Effect on antagonism of nicotine-induced tonic-extensor convulsions (TE) in Carworth farms male albino mice", "in_short": "as §1"}, "Mus musculus [3]": {"species": "Mus musculus", "experiment": "Effect on loss of traction (Tr) in Carworth farms male albino mice", "in_short": "as §1"}, "Mus musculus [4]": {"species": "Mus musculus", "experiment": "Effect on bicuculline-induced tonic-extensor convulsions (B) in Carworth farms male albino mice", "in_short": "as §1"}, "Mus musculus [5]": {"species": "Mus musculus", "experiment": "Effect on potentiation of gamma-butyrolactone-induced sleep (gamma-B) in Carworth farms male albino mice", "in_short": "as §1"}, "Mus musculus [6]": {"species": "Mus musculus", "experiment": "Effect on pentylenetetrazole-induced clonic convulsions (P) in Carworth farms male albino mice", "in_short": "as §1"}, "Mus musculus [7]": {"species": "Mus musculus", "experiment": "Effect on antagonism of nicotine-induced death (D) in Carworth farms male albino mice", "in_short": "as §1"}, "Mus musculus [8]": {"species": "Mus musculus", "experiment": "Effect on bicuculline-induced tonic-extensor convulsions (B) in Carworth farms male albino mice.", "in_short": "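CF-1 male albino mice, 18–22 g. Unless otherwise indicated, compounds were dissolved or suspended in 0.25% aqueous methylcellulose and given ip to groups of 4 or 6 mice per dose. Several dose levels were spaced at 0.3 log intervals. ED50 was calculated by the Spearman–Karber method.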"}, "Mus musculus [9]": {"species": "Mus musculus", "experiment": "Effect on antagonism of nicotine-induced tonic-extensor convulsions (TE) in Carworth farms male albino mice.", "in_short": "as §1"}},
  "data": [
    {"smiles": "Cc1nnc2n1-c1ccc(Cl)cc1C(c1ccccc1)=NC2", "note": "[ALPRAZOLAM]", "values": [
      {"measurement": "ED50", "setting": "Mus musculus [1]", "value": 0.2, "unit": "mg/kg"},
      {"measurement": "ED50", "setting": "Mus musculus [2]", "value": 0.02, "unit": "mg/kg"},
      {"measurement": "ED50", "setting": "Mus musculus [3]", "value": 0.6, "unit": "mg/kg"},
      {"measurement": "ED50", "setting": "Mus musculus [4]", "value": 0.2, "unit": "mg/kg"},
      {"measurement": "ED50", "setting": "Mus musculus [5]", "value": 0.08, "unit": "mg/kg"},
      {"measurement": "ED50", "setting": "Mus musculus [6]", "value": 0.1, "unit": "mg/kg"},
      {"measurement": "ED50", "setting": "Mus musculus [7]", "value": 0.02, "unit": "mg/kg"}
    ]},
    {"smiles": "Cc1nnc2n1-c1ccc(Cl)cc1CN=C2N1CCCC1", "values": [
      {"measurement": "ED50", "setting": "Mus musculus [8]", "value": "> 6", "unit": "mg/kg"},
      {"measurement": "ED50", "setting": "Mus musculus [2]", "value": "> 6", "unit": "mg/kg"},
      {"measurement": "ED50", "setting": "Mus musculus [3]", "value": "> 6", "unit": "mg/kg"},
      {"measurement": "ED50", "setting": "Mus musculus [5]", "value": "> 6", "unit": "mg/kg"}
    ]},
    {"smiles": "CCCCCCNC1=NCc2nnc(C)n2-c2ccc(Cl)cc21", "values": [
      {"measurement": "ED50", "setting": "Mus musculus [2]", "value": "> 100", "unit": "mg/kg"},
      {"measurement": "ED50", "setting": "Mus musculus [3]", "value": "> 100", "unit": "mg/kg"},
      {"measurement": "ED50", "setting": "Mus musculus [7]", "value": "> 100", "unit": "mg/kg"}
    ]},
    {"smiles": "Cc1nnc2n1-c1ccc(Cl)cc1C(N1CCOCC1)=NC2", "values": [
      {"measurement": "ED50", "setting": "Mus musculus [2]", "value": 80, "unit": "mg/kg"},
      {"measurement": "ED50", "setting": "Mus musculus [3]", "value": "> 100", "unit": "mg/kg"},
      {"measurement": "ED50", "setting": "Mus musculus [7]", "value": 71, "unit": "mg/kg"}
    ]},
    {"smiles": "Cc1nnc2n1-c1ccc(Cl)cc1CN=C2N1CCCCCC1", "values": [
      {"measurement": "ED50", "setting": "Mus musculus [2]", "value": "> 100", "unit": "mg/kg"},
      {"measurement": "ED50", "setting": "Mus musculus [3]", "value": "> 100", "unit": "mg/kg"}
    ]},
    {"smiles": "Cc1nnc2n1-c1ccc(Cl)cc1C(N1CCCCC1)=NC2", "values": [
      {"measurement": "ED50", "setting": "Mus musculus [1]", "value": 0.3, "unit": "mg/kg"},
      {"measurement": "ED50", "setting": "Mus musculus [2]", "value": 0.4, "unit": "mg/kg"},
      {"measurement": "ED50", "setting": "Mus musculus [3]", "value": 0.3, "unit": "mg/kg"},
      {"measurement": "ED50", "setting": "Mus musculus [4]", "value": 0.7, "unit": "mg/kg"},
      {"measurement": "ED50", "setting": "Mus musculus [5]", "value": 0.9, "unit": "mg/kg"},
      {"measurement": "ED50", "setting": "Mus musculus [6]", "value": 1.1, "unit": "mg/kg"},
      {"measurement": "ED50", "setting": "Mus musculus [7]", "value": 0.4, "unit": "mg/kg"}
    ]},
    {"smiles": "CN1C(=O)CN=C(c2ccccc2)c2cc(Cl)ccc21", "note": "[DIAZEPAM]", "values": [
      {"measurement": "ED50", "setting": "Mus musculus [1]", "value": 0.2, "unit": "mg/kg"},
      {"measurement": "ED50", "setting": "Mus musculus [2]", "value": 0.28, "unit": "mg/kg"},
      {"measurement": "ED50", "setting": "Mus musculus [3]", "value": 7, "unit": "mg/kg"},
      {"measurement": "ED50", "setting": "Mus musculus [4]", "value": 2.6, "unit": "mg/kg"},
      {"measurement": "ED50", "setting": "Mus musculus [5]", "value": 0.035, "unit": "mg/kg"},
      {"measurement": "ED50", "setting": "Mus musculus [6]", "value": 0.1, "unit": "mg/kg"},
      {"measurement": "ED50", "setting": "Mus musculus [7]", "value": 0.28, "unit": "mg/kg"}
    ]},
    {"smiles": "Cc1nnc2n1-c1ccc(Cl)cc1CN=C2N1CCN(C)CC1", "values": [
      {"measurement": "ED50", "setting": "Mus musculus [1]", "value": 40, "unit": "mg/kg"},
      {"measurement": "ED50", "setting": "Mus musculus [2]", "value": "> 100", "unit": "mg/kg"},
      {"measurement": "ED50", "setting": "Mus musculus [3]", "value": "> 100", "unit": "mg/kg"},
      {"measurement": "ED50", "setting": "Mus musculus [4]", "value": "> 50", "unit": "mg/kg"},
      {"measurement": "ED50", "setting": "Mus musculus [5]", "value": 40, "unit": "mg/kg"},
      {"measurement": "ED50", "setting": "Mus musculus [6]", "value": "> 50", "unit": "mg/kg"}
    ]},
    {"smiles": "Cc1nnc2n1-c1ccc(Cl)cc1C(N1CCN(C)CC1)=NC2", "values": [
      {"measurement": "ED50", "setting": "Mus musculus [2]", "value": "> 100", "unit": "mg/kg"},
      {"measurement": "ED50", "setting": "Mus musculus [3]", "value": "> 100", "unit": "mg/kg"},
      {"measurement": "ED50", "setting": "Mus musculus [7]", "value": "> 100", "unit": "mg/kg"}
    ]},
    {"smiles": "Cc1nnc2n1-c1ccc(Cl)cc1C(N1CCN(c3ccccc3)CC1)=NC2", "values": [
      {"measurement": "ED50", "setting": "Mus musculus [2]", "value": "> 100", "unit": "mg/kg"},
      {"measurement": "ED50", "setting": "Mus musculus [3]", "value": "> 100", "unit": "mg/kg"},
      {"measurement": "ED50", "setting": "Mus musculus [7]", "value": "> 100", "unit": "mg/kg"}
    ]},
    {"smiles": "Cc1nnc2n1-c1ccc(Cl)cc1CN=C2N1CCOCC1", "values": [
      {"measurement": "ED50", "setting": "Mus musculus [2]", "value": "> 100", "unit": "mg/kg"},
      {"measurement": "ED50", "setting": "Mus musculus [3]", "value": "> 100", "unit": "mg/kg"},
      {"measurement": "ED50", "setting": "Mus musculus [4]", "value": "> 50", "unit": "mg/kg"},
      {"measurement": "ED50", "setting": "Mus musculus [5]", "value": "> 50", "unit": "mg/kg"},
      {"measurement": "ED50", "setting": "Mus musculus [6]", "value": 40, "unit": "mg/kg"}
    ]},
    {"smiles": "Cc1nnc2n1-c1ccc(Cl)cc1CN=C2N1CCCCC1", "values": [
      {"measurement": "ED50", "setting": "Mus musculus [3]", "value": "> 100", "unit": "mg/kg"},
      {"measurement": "ED50", "setting": "Mus musculus [9]", "value": "> 100", "unit": "mg/kg"}
    ]},
    {"smiles": "Cc1nnc2n1-c1ccc(Cl)cc1C(N1CCCC1)=NC2", "values": [
      {"measurement": "ED50", "setting": "Mus musculus [1]", "value": "> 50", "unit": "mg/kg"},
      {"measurement": "ED50", "setting": "Mus musculus [2]", "value": 18, "unit": "mg/kg"},
      {"measurement": "ED50", "setting": "Mus musculus [3]", "value": "> 100", "unit": "mg/kg"},
      {"measurement": "ED50", "setting": "Mus musculus [4]", "value": "> 50", "unit": "mg/kg"},
      {"measurement": "ED50", "setting": "Mus musculus [5]", "value": 7.4, "unit": "mg/kg"},
      {"measurement": "ED50", "setting": "Mus musculus [6]", "value": "> 50", "unit": "mg/kg"},
      {"measurement": "ED50", "setting": "Mus musculus [7]", "value": 18, "unit": "mg/kg"}
    ]},
    {"smiles": "Cc1nnc2n1-c1ccc(Cl)cc1C(N1CCCCCC1)=NC2", "values": [
      {"measurement": "ED50", "setting": "Mus musculus [2]", "value": "> 100", "unit": "mg/kg"},
      {"measurement": "ED50", "setting": "Mus musculus [3]", "value": "> 100", "unit": "mg/kg"},
      {"measurement": "ED50", "setting": "Mus musculus [7]", "value": "> 100", "unit": "mg/kg"}
    ]},
    {"smiles": "Cc1nnc2n1-c1ccc(Cl)cc1C(N1CCN(CCO)CC1)=NC2", "values": [
      {"measurement": "ED50", "setting": "Mus musculus [2]", "value": "> 100", "unit": "mg/kg"},
      {"measurement": "ED50", "setting": "Mus musculus [3]", "value": "> 100", "unit": "mg/kg"},
      {"measurement": "ED50", "setting": "Mus musculus [7]", "value": "> 100", "unit": "mg/kg"}
    ]}
  ]
}
